Source: ChEMBL document CHEMBL4689842, “EUbOPEN Chemogenomics Library wave 1” (2021)

System: Fibroblast
Test: Multiplex assay against human fibroblast
Format: toxicity, cell-based
Method in brief: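 Live cells were stained at seeding with Hoechst33342, BioTracker Green Microtubule Cytoskeleton Dye, MitoTracker Red and Annexin V Alexa Fluor 680, then imaged on a CQ1 microscope at 37°C and 5% CO2 after compound addition. CellPathfinder machine-learning gating split cells into Hoechst high-intensity objects or normal cells. Normal cells were split into healthy, pyknosed or fragmented nuclei, and pyknosed cells into mitotic or apoptotic. Tubulin, mitochondrial-mass and membrane-permeability phenotypes are per cents of healthy-nucleus cells.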

[1] = 12 h, 1 µM, compound concentration 1 uM, replicate 1
[2] = 12 h, 1 µM, compound concentration 1 uM, replicate 2
[3] = 12 h, 10 µM, compound concentration 10 uM, replicate 1
[4] = 12 h, 10 µM, compound concentration 10 uM, replicate 2
[5] = 24 h, 1 µM, compound concentration 1 uM, replicate 1
[6] = 24 h, 1 µM, compound concentration 1 uM, replicate 2
[7] = 24 h, 10 µM, compound concentration 10 uM, replicate 1
[8] = 24 h, 10 µM, compound concentration 10 uM, replicate 2
[9] = 48 h, 1 µM, compound concentration 1 uM, replicate 1
[10] = 48 h, 1 µM, compound concentration 1 uM, replicate 2
[11] = 48 h, 10 µM, compound concentration 10 uM, replicate 1
[12] = 48 h, 10 µM, compound concentration 10 uM, replicate 2

## COC(=O)C1=C(C)NC(C)=C(C(=O)OCCCN2CCC(c3ccccc3)(c3ccccc3)CC2)[C@H]1c1cccc([N+](=O)[O-])c1 [NIGULDIPINE]
[1]
  Population Apoptotic (%): 65%
  Population Fragmented Nuclei (%): 17%
  Population Healthy Nuclei (%): 45%
  Population Hoechst High Intensity Objects (%): 12%
  Population Membrane Permeable-Phenotype (%): 2%
  Population Mitochondria Different-Phenotype (%): 85%
  Population Mitotic Cells (%): 34%
  Population Normal (%): 87%
  Population Pyknosed Nuclei (%): 36%
  Population Tubulin-Different-Phenotype (%): 100%
  Total Cell Count: 99
[2]
  Population Apoptotic (%): 91%
  Population Fragmented Nuclei (%): 6%
  Population Healthy Nuclei (%): 78%
  Population Hoechst High Intensity Objects (%): 9%
  Population Membrane Permeable-Phenotype (%): 66%
  Population Mitochondria Different-Phenotype (%): 100%
  Population Mitotic Cells (%): 8%
  Population Normal (%): 90%
  Population Pyknosed Nuclei (%): 15%
  Total Cell Count: 945
[3]
  Population Apoptotic (%): 65%
  Population Fragmented Nuclei (%): 19%
  Population Healthy Nuclei (%): 10%
  Population Hoechst High Intensity Objects (%): 16%
  Population Membrane Permeable-Phenotype (%): 63%
  Population Mitochondria Different-Phenotype (%): 18%
  Population Mitotic Cells (%): 34%
  Population Normal (%): 83%
  Population Pyknosed Nuclei (%): 69%
  Population Tubulin-Different-Phenotype (%): 72%
  Total Cell Count: 124
[4]
  Population Apoptotic (%): 76%
  Population Fragmented Nuclei (%): 67%
  Population Healthy Nuclei (%): 3%
  Population Hoechst High Intensity Objects (%): 12%
  Population Membrane Permeable-Phenotype (%): 100%
  Population Mitochondria Different-Phenotype (%): 50%
  Population Mitotic Cells (%): 23%
  Population Normal (%): 87%
  Population Pyknosed Nuclei (%): 29%
  Population Tubulin-Different-Phenotype (%): 100%
  Total Cell Count: 87
[5]
  Population Apoptotic (%): 76%
  Population Fragmented Nuclei (%): 25%
  Population Healthy Nuclei (%): 53%
  Population Hoechst High Intensity Objects (%): 13%
  Population Membrane Permeable-Phenotype (%): 7%
  Population Mitochondria Different-Phenotype (%): 85%
  Population Mitotic Cells (%): 23%
  Population Normal (%): 86%
  Population Pyknosed Nuclei (%): 20%
  Population Tubulin-Different-Phenotype (%): 90%
  Total Cell Count: 117
[6]
  Population Apoptotic (%): 77%
  Population Fragmented Nuclei (%): 7%
  Population Healthy Nuclei (%): 65%
  Population Hoechst High Intensity Objects (%): 5%
  Population Membrane Permeable-Phenotype (%): 96%
  Population Mitochondria Different-Phenotype (%): 100%
  Population Mitotic Cells (%): 22%
  Population Normal (%): 94%
  Population Pyknosed Nuclei (%): 27%
  Population Tubulin-Different-Phenotype (%): 100%
  Total Cell Count: 948
[7]
  Population Apoptotic (%): 79%
  Population Fragmented Nuclei (%): 29%
  Population Healthy Nuclei (%): 10%
  Population Hoechst High Intensity Objects (%): 22%
  Population Membrane Permeable-Phenotype (%): 27%
  Population Mitochondria Different-Phenotype (%): 27%
  Population Mitotic Cells (%): 20%
  Population Normal (%): 77%
  Population Pyknosed Nuclei (%): 59%
  Population Tubulin-Different-Phenotype (%): 54%
  Total Cell Count: 135
[8]
  Population Apoptotic (%): 100%
  Population Fragmented Nuclei (%): 40%
  Population Healthy Nuclei (%): 25%
  Population Hoechst High Intensity Objects (%): 11%
  Population Membrane Permeable-Phenotype (%): 100%
  Population Mitochondria Different-Phenotype (%): 100%
  Population Mitotic Cells (%): 0%
  Population Normal (%): 88%
  Population Pyknosed Nuclei (%): 33%
  Population Tubulin-Different-Phenotype (%): 100%
  Total Cell Count: 85
[9]
  Population Apoptotic (%): 80%
  Population Fragmented Nuclei (%): 47%
  Population Healthy Nuclei (%): 44%
  Population Hoechst High Intensity Objects (%): 11%
  Population Membrane Permeable-Phenotype (%): 1%
  Population Mitochondria Different-Phenotype (%): 70%
  Population Mitotic Cells (%): 20%
  Population Normal (%): 88%
  Population Pyknosed Nuclei (%): 7%
  Population Tubulin-Different-Phenotype (%): 80%
  Total Cell Count: 143
[10]
  Population Apoptotic (%): 0%
  Population Fragmented Nuclei (%): 61%
  Population Healthy Nuclei (%): 38%
  Population Hoechst High Intensity Objects (%): 21%
  Population Membrane Permeable-Phenotype (%): 0%
  Population Mitochondria Different-Phenotype (%): 71%
  Population Mitotic Cells (%): 0%
  Population Normal (%): 78%
  Population Pyknosed Nuclei (%): 0%
  Population Tubulin-Different-Phenotype (%): 86%
  Total Cell Count: 126
[11]
  Population Apoptotic (%): 82%
  Population Fragmented Nuclei (%): 48%
  Population Healthy Nuclei (%): 22%
  Population Hoechst High Intensity Objects (%): 28%
  Population Membrane Permeable-Phenotype (%): 31%
  Population Mitochondria Different-Phenotype (%): 22%
  Population Mitotic Cells (%): 17%
  Population Normal (%): 71%
  Population Pyknosed Nuclei (%): 29%
  Population Tubulin-Different-Phenotype (%): 27%
  Total Cell Count: 138
[12]
  Population Apoptotic (%): 90%
  Population Fragmented Nuclei (%): 68%
  Population Healthy Nuclei (%): 17%
  Population Hoechst High Intensity Objects (%): 31%
  Population Membrane Permeable-Phenotype (%): 57%
  Population Mitochondria Different-Phenotype (%): 64%
  Population Mitotic Cells (%): 9%
  Population Normal (%): 68%
  Population Pyknosed Nuclei (%): 13%
  Population Tubulin-Different-Phenotype (%): 21%
  Total Cell Count: 115

## CC(C)CC(=O)Nc1[nH]nc2c1CN(C(=O)C1CCN(C)CC1)C2(C)C [PHA-793887]
[1]
  Population Apoptotic (%): 81%
  Population Fragmented Nuclei (%): 21%
  Population Healthy Nuclei (%): 60%
  Population Hoechst High Intensity Objects (%): 11%
  Population Membrane Permeable-Phenotype (%): 4%
  Population Mitochondria Different-Phenotype (%): 3%
  Population Mitotic Cells (%): 18%
  Population Normal (%): 88%
  Population Pyknosed Nuclei (%): 18%
  Population Tubulin-Different-Phenotype (%): 4%
  Total Cell Count: 233
[2]
  Population Apoptotic (%): 50%
  Population Fragmented Nuclei (%): 48%
  Population Healthy Nuclei (%): 31%
  Population Hoechst High Intensity Objects (%): 46%
  Population Membrane Permeable-Phenotype (%): 22%
  Population Mitochondria Different-Phenotype (%): 44%
  Population Mitotic Cells (%): 50%
  Population Normal (%): 53%
  Population Pyknosed Nuclei (%): 20%
  Population Tubulin-Different-Phenotype (%): 22%
  Total Cell Count: 54
[3]
  Population Apoptotic (%): 73%
  Population Fragmented Nuclei (%): 23%
  Population Healthy Nuclei (%): 66%
  Population Hoechst High Intensity Objects (%): 12%
  Population Membrane Permeable-Phenotype (%): 4%
  Population Mitochondria Different-Phenotype (%): 7%
  Population Mitotic Cells (%): 26%
  Population Normal (%): 87%
  Population Pyknosed Nuclei (%): 10%
  Population Tubulin-Different-Phenotype (%): 4%
  Total Cell Count: 277
[4]
  Population Apoptotic (%): 33%
  Population Fragmented Nuclei (%): 68%
  Population Healthy Nuclei (%): 24%
  Population Hoechst High Intensity Objects (%): 33%
  Population Membrane Permeable-Phenotype (%): 20%
  Population Mitochondria Different-Phenotype (%): 40%
  Population Mitotic Cells (%): 66%
  Population Normal (%): 66%
  Population Pyknosed Nuclei (%): 7%
  Population Tubulin-Different-Phenotype (%): 30%
  Total Cell Count: 62
[5]
  Population Apoptotic (%): 71%
  Population Fragmented Nuclei (%): 20%
  Population Healthy Nuclei (%): 65%
  Population Hoechst High Intensity Objects (%): 13%
  Population Membrane Permeable-Phenotype (%): 6%
  Population Mitochondria Different-Phenotype (%): 1%
  Population Mitotic Cells (%): 28%
  Population Normal (%): 86%
  Population Tubulin-Different-Phenotype (%): 3%
  Total Cell Count: 225
[6]
  Population Apoptotic (%): 66%
  Population Fragmented Nuclei (%): 57%
  Population Healthy Nuclei (%): 28%
  Population Hoechst High Intensity Objects (%): 37%
  Population Membrane Permeable-Phenotype (%): 16%
  Population Mitochondria Different-Phenotype (%): 25%
  Population Mitotic Cells (%): 33%
  Population Normal (%): 62%
  Population Pyknosed Nuclei (%): 14%
  Population Tubulin-Different-Phenotype (%): 16%
  Total Cell Count: 67
[7]
  Population Apoptotic (%): 61%
  Population Fragmented Nuclei (%): 23%
  Population Healthy Nuclei (%): 64%
  Population Hoechst High Intensity Objects (%): 11%
  Population Membrane Permeable-Phenotype (%): 3%
  Population Mitochondria Different-Phenotype (%): 6%
  Population Mitotic Cells (%): 38%
  Population Normal (%): 88%
  Population Pyknosed Nuclei (%): 12%
  Population Tubulin-Different-Phenotype (%): 6%
  Total Cell Count: 284
[8]
  Population Apoptotic (%): 100%
  Population Fragmented Nuclei (%): 72%
  Population Healthy Nuclei (%): 20%
  Population Hoechst High Intensity Objects (%): 32%
  Population Membrane Permeable-Phenotype (%): 0%
  Population Mitochondria Different-Phenotype (%): 11%
  Population Mitotic Cells (%): 0%
  Population Normal (%): 67%
  Population Pyknosed Nuclei (%): 6%
  Population Tubulin-Different-Phenotype (%): 22%
  Total Cell Count: 64
